MT1-MMP act inh – MT1-MMP (human) activation inhibition; AID 651647; actives 0.061% (n = 360,000); HT1080 RFP-PRO-GFP cells, GFP/RFP ratio fluorescence, overnight; percent of plate control window, DMSO zero; P50281; GFP/RFP ratio change, % at 20 µM;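 active means GFP/RFP ratio change of at least 30% with cell ATP level not reduced by more than half and red fluorescence within 50% of control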
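Assay system: HT1080 cells carrying an RFP-PRO-GFP reporter | Dosing: Single dose of 20 µM compound, 1% DMSO final | Incubation: Cells overnight before dosing, compound overnight, 37 °C, 5% CO2 | Evaluation: GFP/RFP fluorescence ratio | Control set: DMSO and RFP-L50D-GFP cell wells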
ABCB6 inh MLPCN – human ABCB6 transporter inhibition. fluorescence ratio to DMSO, % at 10 µM. Q9NP58. K562-ABCB6 porphyrin accumulation, flow cytometry, 1 h; active compounds read low. AID 602162. actives 0.19% (n = 360,000);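 active means fluorescence ratio to DMSO below 75%, the collection mean minus 3 SD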;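 further: signal is porphyrin accumulated inside mitochondria; lower ratio means ABCB6 inhibition with less porphyrin fluorescence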
FGF22 binding-1 – shifts melting point of recombinant human FGF22. Q9HCT0. actives 1.5% (n = 340,000). recombinant FGF22 thermal shift, SYPRO orange fluorescence; percent of sucrose octasulfate shift, DMSO zero. activity (Tm shift, normalised), % at 9.99 µM. AID 651658;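 active means mean Tm shift, scaled 0 neutral to 100 positive control, at about 1.3% or above, every replicate too, limit read from the data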
Exocytosis inh – blocks lytic granule exocytosis. TALL-104 LAMP-1 surface exposure, flow cytometry; cells stimulated with thapsigargin and PMA. inhibition, % at 10 µM. actives 0.66% (n = 360,000). AID 651702;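 active means inhibition above about 55%, limit read from the data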
DAGLB inhibitor – blocks human DAGLB lipase activity. Q8NCG7. HEK293T DAGLB membrane lysate, EnzChek fluorogenic substrate. inhibition, % at 5.17 µM. actives 0.059% (n = 340,000). AID 504411; in the data active means inhibition above about 34%
VLA-4 inh – inhibition in a human VLA-4 binding assay | P13612 | actives 0.2% (n = 330,000) | AID 2557 | VLA-4 expressing cells, ligand binding flow cytometry | inhibition, % (about 7 µM as worked out from the volumes in the protocol); in the data active means inhibition above about 50%
Target sequence (P13612 whole entry, looked up): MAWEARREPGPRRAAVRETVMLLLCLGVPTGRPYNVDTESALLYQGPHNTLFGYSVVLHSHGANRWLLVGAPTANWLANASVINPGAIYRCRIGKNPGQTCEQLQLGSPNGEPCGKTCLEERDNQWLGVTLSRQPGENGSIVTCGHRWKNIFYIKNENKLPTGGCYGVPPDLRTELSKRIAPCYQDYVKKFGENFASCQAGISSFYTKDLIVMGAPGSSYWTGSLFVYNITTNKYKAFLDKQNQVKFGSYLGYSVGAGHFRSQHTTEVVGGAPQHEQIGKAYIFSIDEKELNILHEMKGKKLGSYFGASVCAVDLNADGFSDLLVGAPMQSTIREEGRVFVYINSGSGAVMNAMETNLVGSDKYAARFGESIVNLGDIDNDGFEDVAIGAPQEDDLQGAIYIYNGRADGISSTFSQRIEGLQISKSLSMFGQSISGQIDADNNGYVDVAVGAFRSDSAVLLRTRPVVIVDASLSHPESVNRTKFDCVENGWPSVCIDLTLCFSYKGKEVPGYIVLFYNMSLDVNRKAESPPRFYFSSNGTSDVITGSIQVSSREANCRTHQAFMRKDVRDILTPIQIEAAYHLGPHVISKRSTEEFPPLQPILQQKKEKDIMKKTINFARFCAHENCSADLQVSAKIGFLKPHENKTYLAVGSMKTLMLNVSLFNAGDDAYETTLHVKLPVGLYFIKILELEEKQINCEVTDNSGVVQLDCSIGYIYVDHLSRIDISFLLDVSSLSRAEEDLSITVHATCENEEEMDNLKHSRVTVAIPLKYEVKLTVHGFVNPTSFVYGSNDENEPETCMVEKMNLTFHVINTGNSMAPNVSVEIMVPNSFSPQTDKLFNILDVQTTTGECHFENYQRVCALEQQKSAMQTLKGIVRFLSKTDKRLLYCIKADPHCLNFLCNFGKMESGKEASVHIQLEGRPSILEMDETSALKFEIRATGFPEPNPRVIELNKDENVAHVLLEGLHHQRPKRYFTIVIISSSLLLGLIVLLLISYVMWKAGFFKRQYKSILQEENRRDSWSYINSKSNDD
FGF22 binding-2 – binders of human FGF22 by thermal shift; shares compounds with FGF22 binding-1; thermal shift activity, °C (ΔTm) at 38 µM; recombinant FGF22 thermal shift, SYPRO orange fluorescence; AID 720646; actives 2% (n = 1,000);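 active means fitted rise in melting shift crosses a set limit at or below the top valid dose tested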
FGF22 TSA DP – binds human FGF22 shifting its melting temperature | shares compounds with FGF22 binding-1 | Thermal shift assay, SYPRO orange, melting temperature shift | Tm shift (activity), % at 38 µM | 50 tested, under 10 active | AID 743017;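 active means compounds whose fitted dose curve of melting temperature shift rises past a set threshold within the tested doses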
TSA no protein – shows thermal shift signal without protein, FGF22 counter-screen; actives 2% (n = 1,000); AC50, µM (series often up to 38 µM); shares compounds with FGF22 binding-1; AID 743019; compound-only SYPRO orange thermal shift counter-screen, no protein;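 active means rising signal whose fitted curve reaches the 0.54 level within the top valid dose, showing a melting point, actives reach about 13 µM in these data; inactive means the rest, including activity in the opposite direction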; further: value is where the raw curve crosses a fixed level and not half-maximal
Of the large screens only hits and unclear results are named; the others gave an inactive call (follow-up assays come after a bar, where shown). Only some compounds are listed: those with a hit (about 2% of all), similar ones and a draw of the others.

COc1ccc(N=NC2C(=O)N(c3ccccc3)N=C2C)cc1 (stereo not given)	FGF22 binding-1 1.6 | FGF22 binding-2 inactive | TSA no protein inactive
O=C(N/N=C/c1ccc(OCc2ccccc2)cc1)c1ccncc1	none
C#CCNC(=O)C1=C[C@@H](c2ccc(C#C)cc2)C[C@@H](OCCCCO)O1	none (no result: FGF22 binding-1)
COC(=O)[C@@]12C[C@@H](CC(=O)NCc3cccc4ccccc34)C(=O)N(Cc3cccc4ccccc34)C1=CCC(C)(C)C2	none (no result: ABCB6 inh MLPCN, DAGLB inhibitor, VLA-4 inh)
O=C(Nc1cccnc1)c1ccc(NS(=O)(=O)c2cccc([N+](=O)[O-])c2)cc1	FGF22 binding-1 1.8 | FGF22 binding-2 inactive | TSA no protein inactive
COc1ccc(CN2C(=O)N(c3ccc(OC)cc3)C(=O)C2CC(=O)Nc2ccccc2)cc1 (stereo not given)	ABCB6 inh MLPCN inconclusive, FGF22 binding-1 1.4 | FGF22 binding-2 inactive | TSA no protein inactive
Cc1ccc(S(=O)(=O)N[C@@H]2C=C[C@@H](CC(=O)N3CCc4ccccc4C3)O[C@@H]2CO)cc1	FGF22 binding-1 1.3 (no result: MT1-MMP act inh, ABCB6 inh MLPCN, Exocytosis inh, DAGLB inhibitor, VLA-4 inh) | FGF22 binding-2 inactive | TSA no protein inactive
O=C(N/N=C/c1ccc(F)cc1)c1ccc(Br)cc1	none
O=C(O)C[C@H]1C[C@@H]2c3cc(NC(=O)Nc4ccccc4F)ccc3O[C@@H]2[C@@H](CO)O1	none (no result: MT1-MMP act inh, ABCB6 inh MLPCN, Exocytosis inh, DAGLB inhibitor, VLA-4 inh)
O=C(Nc1ccc(Cl)cc1)N[C@@H]1CC[C@@H](CCNS(=O)(=O)c2ccccc2F)O[C@H]1CO	FGF22 binding-1 1.6 (no result: MT1-MMP act inh, ABCB6 inh MLPCN, Exocytosis inh, DAGLB inhibitor, VLA-4 inh) | FGF22 binding-2 inactive | FGF22 TSA DP inactive | TSA no protein inactive
COCCNC(=O)c1cccc2c(-c3cnn(C)c3)coc12	FGF22 binding-1 2.4 (no result: DAGLB inhibitor, VLA-4 inh) | FGF22 binding-2 inactive | TSA no protein inactive
CO[C@H]1CN(C)C(=O)c2cc(NS(C)(=O)=O)ccc2OC[C@H](C)N(CC2CCCCC2)C[C@H]1C	none (no result: MT1-MMP act inh, ABCB6 inh MLPCN, Exocytosis inh, DAGLB inhibitor, VLA-4 inh)
CC(C)C[C@@H](CN(C)N=O)N(C[C@H](Cc1ccccc1)N(CCc1ccccc1)N=O)N=O	FGF22 binding-1 1.6 | FGF22 binding-2 inactive | TSA no protein inactive
O=C(Cc1ccccc1)NCCSCc1ccc(Cl)cc1	none (no result: FGF22 binding-1)
COc1ccc(NC(=O)N(C)C[C@@H]2OCCCC[C@@H](C)Oc3ccc(NS(=O)(=O)c4ccc(F)cc4)cc3C(=O)N([C@@H](C)CO)C[C@H]2C)cc1	none (no result: MT1-MMP act inh, ABCB6 inh MLPCN, Exocytosis inh, DAGLB inhibitor, VLA-4 inh)
CCCNc1ccc(C(=O)OCC)cc1[N+](=O)[O-]	none
O=C(NN1C(=O)C2C(C1=O)C1C=CC2C12CC2)c1ccncc1 (stereo not given)	none (no result: FGF22 binding-1)
O=C(NCC[C@@H]1CC[C@H](NC(=O)c2cnccn2)[C@H](CO)O1)Nc1ccc(F)cc1	FGF22 binding-1 9.1 (no result: MT1-MMP act inh, ABCB6 inh MLPCN, Exocytosis inh, DAGLB inhibitor, VLA-4 inh) | FGF22 binding-2 inactive | TSA no protein inactive
O=C1Nc2cc(Cl)c(Cl)cc2N(O)N1c1ccc(Cl)cc1	FGF22 binding-1 28 | FGF22 binding-2 inactive | TSA no protein inactive
Cc1noc(C)c1NC(=O)N[C@H]1CC[C@H](CC(=O)Nc2ccccc2)O[C@@H]1CO	none (no result: MT1-MMP act inh, ABCB6 inh MLPCN, Exocytosis inh, DAGLB inhibitor, VLA-4 inh)
COc1ccc2c3c([nH]c2c1)[C@@H](CO)N(C(=O)Cc1ccccc1)CC31CCN(C(=O)Nc2ccccc2F)CC1	none (no result: MT1-MMP act inh, ABCB6 inh MLPCN, Exocytosis inh, DAGLB inhibitor, VLA-4 inh)
C[C@H]1CN([C@@H](C)CO)C(=O)c2cccc(NC(=O)Nc3ccc(F)cc3)c2O[C@@H]1CN(C)S(C)(=O)=O	none (no result: MT1-MMP act inh, ABCB6 inh MLPCN, Exocytosis inh, DAGLB inhibitor, VLA-4 inh)

Compound activity: PubChem, several laboratories
